Measurements as given in ChEMBL document CHEMBL1123247, “Nucleoside conjugates. 7. Synthesis and antitumor activity of 1-beta-D-arabinofuranosylcytosine conjugates of ether lipids” (J Med Chem, 1986).

Key:
L1210 [1] = assay: Antitumor activity against the ip implanted L1210 leukemia in mice expressed as optimal dose (1-5qd treatment schedule) required to produce greatest increase in life span was determined; type: functional, Mus musculus
Procedure, shortened: (§1)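 DBA/2J mice, groups of 6 (23-28 g), were inoculated ip with 1 × 10^6 L1210 cells on day 0. Dosing was ip from 24 h, in 0.9% NaCl with 0.5% Tween-80 (sonicated solution or suspension). Mice were observed daily until death or day 45. Median survival T/C followed NCI protocols, and ILS = (T/C − 1) × 100. Active range means doses giving ILS ≥25%; optimal dose means greatest ILS.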

L1210 [2] = assay: Antitumor activity against ip implanted L1210 leukemia in mice expressed as active dose range (1-5qd treatment schedule) required to produce increase in life span by >25% was determined; Range is 10-120
P388 [3] = assay: Antitumor activity was determined against the ip implanted P388 leukemia in mice by percent increase in life span at 300 mg/kg (1 qd treatment schedule) dosage; type: functional, Mus musculus; conditions: route intraperitoneal
Procedure, shortened: (§2)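 DBA/2J mice, 23-33 g, in groups of 6, were inoculated ip with 1×10^6 P388 cells on day 0. Dosing was ip from 24 h on the stated schedules, in 0.9% NaCl with 0.5% Tween-80 (sonicated solution or suspension). Survival was followed daily until death or 45 days. Median T/C was calculated from survivors per NCI protocols, with ILS = (T/C − 1) × 100.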

P388 [4] = assay: Antitumor activity was determined against the ip implanted P388 leukemia in mice by range in survival days at 300 mg/kg (1 qd treatment schedule) dosage; Range is 3-18; type: functional, Mus musculus; conditions: route intraperitoneal
P388 [5] = assay: Antitumor activity was determined against the ip implanted P388 leukemia in mice by percent median survival rate (treated/control) at 60 mg/kg (1-5qd treatment schedule) dosage; 21.0/12.0; type: functional, Mus musculus; conditions: route intraperitoneal
L1210 [6] = assay: Antitumor activity was determined against the ip implanted L1210 leukemia in mice by 45-day survivors in mice at 300 mg/kg (treatment of 1qd schedule) dosage; type: functional, Mus musculus; conditions: route intraperitoneal
Procedure, shortened: (§3)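 DBA/2J mice in groups of 6 (wt 23-28 g) were inoculated ip with 1×10^6 L1210 cells on day 0. Dosing was ip from 24 h, in 0.9% NaCl with 0.5% Tween-80 (conjugates sonicated), across a range of doses. Mice were observed daily until death or 45 days. Median T/C was computed from survivors per NCI protocols, and ILS = (T/C − 1)×100.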

HL-60 = assay: Compound was tested for the inhibition of human HL60 Leukemia; type: functional, cell-based
Procedure, shortened: (§4)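 Human leukemia and solid tumor cells in culture were exposed to compound for 48 h. Viability was scored by trypan blue dye exclusion. IC50 (50% inhibition) was estimated from response curves of three separate experiments.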

CML/BC = assay: Compound was tested for the inhibition of CML/BC(chronic myeloid leukemia, blast crisis); type: functional, cell-based; conditions: Homo sapiens; procedure, shortened: as §4
L1210 [7] = assay: Antitumor activity was determined against the ip implanted L1210 leukemia in mice by percent median survival rate (treated/control) at 300 mg/kg (treatment of 1qd schedule) dosage; 9.5/8.0; type: functional, Mus musculus; conditions: route intraperitoneal
Procedure, shortened: (§5)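 DBA/2J mice, 23-28 g, in groups of 6, were inoculated ip with 1×10^6 L1210 cells on day 0. Dosing was ip starting 24 h later on the stated daily schedules. Conjugates were given as sonicated solutions and reference prodrugs as suspensions in 0.9% NaCl with 0.5% Tween-80. Mice were observed daily until death or 45 days. Median survival T/C was calculated from survivors per NCI protocols.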

L1210 [8] = assay: Antitumor activity was determined against the ip implanted L1210 leukemia in mice by range in survival days at 300 mg/kg (treatment of 1qd schedule) dosage; Range is 9-10; type: functional, Mus musculus; conditions: route intraperitoneal; procedure, shortened: as §5
P388 [9] = assay: Antitumor activity was determined against the ip implanted P388 leukemia in mice by range in survival days at 60 mg/kg (1-5qd treatment schedule) dosage; Range is 18-21; type: functional, Mus musculus; conditions: route intraperitoneal
L1210 [10] = assay: Antitumor activity against the ip implanted L1210 leukemia in mice expressed as optimal dose (1 qd treatment schedule) required to produce greatest increase in life span was determined; type: functional, Mus musculus; procedure, shortened: as §1
P388 [11] = assay: Antitumor activity against the ip implanted P388 leukemia in mice expressed as optimal dose (1-5qd treatment schedule) required to produce greatest increase in life span was determined; type: functional, Mus musculus; parameters: unit: mg/kg
Procedure, shortened: (§6)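 P388 leukemia: 1 × 10^6 cells were given ip on day 0 to DBA/2J mice, groups of 6 (23-33 g). Treatment was ip from 24 h after inoculation, vehicle 0.9% NaCl with 0.5% Tween-80. Mice were observed daily until death or 45 days. Median survival T/C was calculated from survivors per NCI protocols, and ILS = (T/C − 1) × 100. Active range means doses giving ILS ≥25%; optimal dose means greatest ILS.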

P388 [12] = assay: Antitumor activity against ip implanted P388 leukemia in mice expressed as active dose range (1-5qd treatment schedule) required to produce increase in life span by >25% was determined; Range is 60-80; type: functional, Mus musculus; procedure, shortened: as §6
[13] = tested on: Small cell lung cancer cell line; assay: Compound was tested for the inhibition of small cell lung cancer; type: functional, cell-based; conditions: Homo sapiens; procedure, shortened: as §4
L1210 [14] = assay: Antitumor activity was determined against the ip implanted L1210 leukemia in mice by change in […] at 300 mg/kg (treatment of 1qd schedule) dosage; type: functional, Mus musculus; conditions: route intraperitoneal
Procedure, shortened: (§7)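 DBA/2J mice, 6 per group (wt 23-28 g), inoculated ip with 1×10^6 L1210 cells on day 0. Treatment was given ip in 0.9% NaCl with 0.5% Tween-80, starting 24 h later. Weight change was taken on day 8. Mice were observed daily until death or 45 days. Median survival T/C and %ILS = (T/C − 1) × 100 came from survivors per NCI protocols, and 45-day survivors were counted.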

P388 [15] = assay: Antitumor activity was determined against the ip implanted P388 leukemia in mice by 45-day survivors in mice at 300 mg/kg (1 qd treatment schedule) dosage; type: functional, Mus musculus; conditions: route intraperitoneal; procedure, shortened: as §2
P388 [16] = assay: Antitumor activity was determined against the ip implanted P388 leukemia in mice by 45-day survivors in mice at 60 mg/kg (1-5qd treatment schedule) dosage; type: functional, Mus musculus; conditions: route intraperitoneal; procedure, shortened: as §2
L1210 [17] = assay: Antitumor activity was determined against the ip implanted L1210 leukemia in mice by percent median survival rate (treated/control) at 80 mg/kg (treatment of 1-5qd schedule) dosage; 18.0/7.0; type: functional, Mus musculus; conditions: route intraperitoneal; procedure, shortened: as §5
AMML = assay: Compound was tested for the inhibition of AMML (acute myelomonocytic leukemia); type: functional, cell-based; conditions: Homo sapiens; procedure, shortened: as §4
L1210 [18] = assay: Antitumor activity was determined against the ip implanted L1210 leukemia in mice by percent increase in life span at 300 mg/kg (treatment of 1qd schedule) dosage; type: functional, Mus musculus; conditions: route intraperitoneal; procedure, shortened: as §3
NSCLC = assay: Compound was tested for the inhibition of non- small cell lung cancer; type: functional, cell-based; conditions: Homo sapiens; procedure, shortened: as §4
P388 [19] = assay: Antitumor activity was determined against the ip implanted P388 leukemia in mice by change in […] at 60 mg/kg (1-5qd treatment schedule) dosage; type: functional, Mus musculus; conditions: route intraperitoneal
Procedure, shortened: (§8)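 P388 leukemia, 1×10^6 cells implanted ip on day 0 into DBA/2J mice, groups of 6 (wt 23-33 g). Dosing ip started 24 h post-inoculation, vehicle 0.9% NaCl containing 0.5% Tween-80. Animals were observed daily until death or 45 days. Outputs were weight change, median survival T/C from survivors per NCI protocols, and %ILS = (T/C − 1) × 100.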

L1210 [20] = assay: Antitumor activity was determined against the ip implanted L1210 leukemia in mice by range in survival days at 80 mg/kg (treatment of 1-5qd schedule) dosage; Range is 17-18; type: functional, Mus musculus; conditions: route intraperitoneal; procedure, shortened: as §5
P388 [21] = assay: Antitumor activity was determined against the ip implanted P388 leukemia in mice by change in […] at 300 mg/kg (1 qd treatment schedule) dosage; type: functional, Mus musculus; conditions: route intraperitoneal; procedure, shortened: as §8
P388 [22] = assay: Antitumor activity was determined against the ip implanted P388 leukemia in mice by percent median survival rate (treated/control) at 300 mg/kg (1 qd treatment schedule) dosage; 12.5/11.0; type: functional, Mus musculus; conditions: route intraperitoneal
Glioblastoma cell line = assay: Compound was tested for the inhibition of glioblastoma; type: functional, cell-based; conditions: Homo sapiens; procedure, shortened: as §4
L1210 [23] = assay: Antitumor activity was determined against the ip implanted L1210 leukemia in mice by 45-day survivors in mice at 80 mg/kg (treatment of 1-5qd schedule) dosage; type: functional, Mus musculus; conditions: route intraperitoneal; procedure, shortened: as §3
L1210 [24] = assay: Antitumor activity was determined against the ip implanted L1210 leukemia in mice by change in […] at 80 mg/kg (treatment of 1-5qd schedule) dosage; type: functional, Mus musculus; conditions: route intraperitoneal; procedure, shortened: as §7
P388 [25] = assay: Antitumor activity was determined against the ip implanted P388 leukemia in mice by percent increase in life span at 60 mg/kg (1-5qd treatment schedule) dosage; type: functional, Mus musculus; conditions: route intraperitoneal; procedure, shortened: as §2
L1210 [26] = assay: Antitumor activity was determined against the ip implanted L1210 leukemia in mice by percent increase in life span at 80 mg/kg (treatment of 1-5qd schedule) dosage; type: functional, Mus musculus; conditions: route intraperitoneal; procedure, shortened: as §3
P388 [27] = assay: Antitumor activity against the ip implanted P388 leukemia in mice expressed as optimal dose (1 qd treatment schedule) required to produce greatest increase in life span was determined; type: functional, Mus musculus; procedure, shortened: as §6

## CCCCCCCCCCCCCCCCCCOCC(COP(=O)(O)OP(=O)(O)OC[C@H]1O[C@@H](n2ccc(N)nc2=O)[C@@H](O)[C@@H]1O)OC (mixture of isomers)
L1210 [1]
  Optimal dose: 80 mg
L1210 [2]
  Active dose range: 10 mg/kg/day
P388 [3]
  ILS: 14
P388 [4]
  Range: 3
P388 [5]
  T/C: 21%
L1210 [6]
  Survivors: 0
HL-60
  IC50: 13 µM
CML/BC
  IC50: 1.2 µM
L1210 [7]
  median survival time: 9.5 days
L1210 [8]
  Range: 9
P388 [9]
  Range: 18
L1210 [10]
  Optimal dose: 300 mg/kg/day
P388 [11]
  Optimal dose: 60 mg
P388 [12]
  Active dose range: 60 mg/kg/day
[13]
  IC50: > 100 µM
L1210 [14]
  Weight change: 2.58 g mouse-1
P388 [15]
  Survivors: 0
P388 [16]
  Survivors: 0
L1210 [17]
  T/C: 18%
AMML
  IC50: 2.3 µM
L1210 [18]
  ILS: 12
NSCLC
  IC50: 38 µM
P388 [19]
  Weight change: 0.04 g mouse-1
L1210 [20]
  Range: 17
P388 [21]
  Weight change: 0.38 g mouse-1
P388 [22]
  T/C: 12.5%
Glioblastoma cell line
  IC50: 47 µM
L1210 [23]
  Survivors: 0
L1210 [24]
  Weight change: -1.53 g mouse-1
P388 [25]
  ILS: 75
L1210 [26]
  ILS: 157
P388 [27]
  Optimal dose: 300 mg
